Laboratory results published in ChEMBL document CHEMBL3351470, “Synthesis and Structure-Activity Relationships of α-Amino-γ-lactone Ketolides: A Novel Class of Macrolide Antibiotics” (2014).
In brackets after ≈: the same amount, converted by molar mass.

Key:
Assay type in all cases: functional
Streptococcus pneumoniae [1] = experiment: Antibacterial activity against erythromycin-susceptible Streptococcus pneumoniae by agar microdilution method
Method in brief: (§1)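 Strains from an in-house culture collection (Pliva Research Institute). MIC determined by agar microdilution following NCCLS standards and reported in μg/mL. Erythromycin-susceptible strains are listed as Ery-S; the panel also includes inducibly resistant (iMLS), constitutively resistant (MLSB) and efflux-resistant (M) strains.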

Streptococcus pyogenes [2] = experiment: Antibacterial activity against erythromycin-susceptible Streptococcus pyogenes by agar microdilution method; method in brief: as §1
Staphylococcus aureus [3] = experiment: Antibacterial activity against erythromycin-susceptible Staphylococcus aureus by agar microdilution method; method in brief: as §1
Streptococcus pneumoniae [4] = experiment: Antibacterial activity against efflux-resistant Streptococcus pneumoniae by agar microdilution method
Method in brief: (§2)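 Agar microdilution MIC following NCCLS standards; strains taken from the Pliva Research Institute culture collection. Panel grouped by phenotype: erythromycin-susceptible, inducibly MLS-resistant (iMLS), constitutively MLSB-resistant and efflux-resistant (M). Azithromycin, telithromycin and cethromycin tested alongside as references. MIC reported in μg/mL.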

Staphylococcus aureus [5] = experiment: Antibacterial activity against macrolide lincosamide- streptogramin B inducibly-resistant Staphylococcus aureus by agar microdilution method; method in brief: as §2
Streptococcus pyogenes [6] = experiment: Antibacterial activity against macrolide lincosamide- streptogramin B inducibly-resistant Streptococcus pyogenes by agar microdilution method; method in brief: as §2
Streptococcus pyogenes [7] = experiment: Antibacterial activity against efflux-resistant Streptococcus pyogenes by agar microdilution method; method in brief: as §2
Haemophilus influenzae = experiment: Antibacterial activity against Haemophilus influenzae by agar microdilution method; method in brief: as §1
Streptococcus pneumoniae [8] = experiment: Antibacterial activity against macrolide lincosamide- streptogramin B inducibly-resistant Streptococcus pneumoniae by agar microdilution method; method in brief: as §2
Staphylococcus aureus [9] = experiment: Antibacterial activity against macrolide lincosamide- streptogramin B-resistant Staphylococcus aureus by agar microdilution method; method in brief: as §2

SMILES | MIC (Streptococcus pneumoniae [1]) [µg/mL] | MIC (Streptococcus pyogenes [2]) [µg/mL] | MIC (Staphylococcus aureus [3]) [µg/mL] | MIC (Streptococcus pneumoniae [4]) [µg/mL] | MIC (Staphylococcus aureus [5]) [µg/mL] | MIC (Streptococcus pyogenes [6]) [µg/mL] | MIC (Streptococcus pyogenes [7]) [µg/mL] | MIC (Haemophilus influenzae) [µg/mL] | MIC (Streptococcus pneumoniae [8]) [µg/mL] | MIC (Staphylococcus aureus [9]) [µg/mL]
CC[C@H]1OC(=O)[C@H](C)C(=O)[C@H](C)[C@@H](O[C@@H]2O[C@H](C)C[C@H](N(C)C)[C@H]2O)[C@](C)(OC)C[C@@H](C)C(=O)[C@H](C)[C@H]2C(N)C(=O)O[C@@]21C (some centres undefined) | ≤ 0.125 | 2 (≈ 3.19 µM) | 1 (≈ 1.6 µM) | 8 (≈ 12.8 µM) | 32 (≈ 51.1 µM) | > 64 | 8 (≈ 12.8 µM) | > 64 | > 64 | > 64
CC[C@H]1OC(=O)[C@H](C)C(=O)[C@H](C)[C@@H](O[C@@H]2O[C@H](C)C[C@H](N(C)C)[C@H]2O)[C@](C)(OC)C[C@@H](C)C(=O)[C@H](C)[C@H]2C(NC(=O)CCc3ccccc3)C(=O)O[C@@]21C (some centres undefined) | ≤ 0.125 | 0.5 (≈ 0.659 µM) | 4 (≈ 5.27 µM) | 4 (≈ 5.27 µM) | 8 (≈ 10.5 µM) | 16 (≈ 21.1 µM) | 8 (≈ 10.5 µM) | 16 (≈ 21.1 µM) | 16 (≈ 21.1 µM) | > 64
CC[C@H]1OC(=O)[C@H](C)C(=O)[C@H](C)[C@@H](O[C@@H]2O[C@H](C)C[C@H](N(C)C)[C@H]2O)[C@](C)(OC)C[C@@H](C)C(=O)[C@H](C)[C@H]2C(NC(=O)CCc3ccncc3)C(=O)O[C@@]21C (some centres undefined) | ≤ 0.125 | ≤ 0.125 | 4 (≈ 5.26 µM) | 8 (≈ 10.5 µM) | 8 (≈ 10.5 µM) | 2 (≈ 2.63 µM) | 2 (≈ 2.63 µM) | 2 (≈ 2.63 µM) | 16 (≈ 21.1 µM) | > 64
CC[C@H]1OC(=O)[C@H](C)C(=O)[C@H](C)[C@@H](O[C@@H]2O[C@H](C)C[C@H](N(C)C)[C@H]2O)[C@](C)(OC)C[C@@H](C)C(=O)[C@H](C)[C@H]2C(NC(=O)CCc3cccnc3)C(=O)O[C@@]21C (some centres undefined) | ≤ 0.125 | ≤ 0.125 | 2 (≈ 2.63 µM) | 2 (≈ 2.63 µM) | 4 (≈ 5.26 µM) | 4 (≈ 5.26 µM) | 2 (≈ 2.63 µM) | 8 (≈ 10.5 µM) | 4 (≈ 5.26 µM) | > 64
CC[C@H]1OC(=O)[C@H](C)C(=O)[C@H](C)[C@@H](O[C@@H]2O[C@H](C)C[C@H](N(C)C)[C@H]2O)[C@](C)(OC)C[C@@H](C)C(=O)[C@H](C)[C@H]2C(NC(=O)CCc3ccccn3)C(=O)O[C@@]21C (some centres undefined) | ≤ 0.125 | ≤ 0.125 | 4 (≈ 5.26 µM) | 2 (≈ 2.63 µM) | 4 (≈ 5.26 µM) | 32 (≈ 42.1 µM) | 4 (≈ 5.26 µM) | 16 (≈ 21.1 µM) | 2 (≈ 2.63 µM) | > 64
CC[C@H]1OC(=O)[C@H](C)C(=O)[C@H](C)[C@@H](O[C@@H]2O[C@H](C)C[C@H](N(C)C)[C@H]2O)[C@](C)(OC)C[C@@H](C)C(=O)[C@H](C)[C@H]2C(NC(=O)CCc3ccc4ccccc4c3)C(=O)O[C@@]21C (some centres undefined) | ≤ 0.125 | ≤ 0.125 | 1 (≈ 1.24 µM) | 2 (≈ 2.47 µM) | 1 (≈ 1.24 µM) | 4 (≈ 4.94 µM) | 8 (≈ 9.89 µM) | 2 (≈ 2.47 µM) | 2 (≈ 2.47 µM) | > 64
CC[C@H]1OC(=O)[C@H](C)C(=O)[C@H](C)[C@@H](O[C@@H]2O[C@H](C)C[C@H](N(C)C)[C@H]2O)[C@](C)(OC)C[C@@H](C)C(=O)[C@H](C)[C@H]2C(NC(=O)CCc3cnc4ccccc4c3)C(=O)O[C@@]21C (some centres undefined) | ≤ 0.125 | ≤ 0.125 | 1 (≈ 1.23 µM) | 0.5 (≈ 0.617 µM) | 1 (≈ 1.23 µM) | 1 (≈ 1.23 µM) | 2 (≈ 2.47 µM) | 4 (≈ 4.94 µM) | 1 (≈ 1.23 µM) | > 64
CC[C@H]1OC(=O)[C@H](C)C(=O)[C@H](C)[C@@H](O[C@@H]2O[C@H](C)C[C@H](N(C)C)[C@H]2O)[C@](C)(OC)C[C@@H](C)C(=O)[C@H](C)[C@H]2C(NC(=O)CCc3cnc4c(OC)cccc4c3)C(=O)O[C@@]21C (some centres undefined) | ≤ 0.125 | ≤ 0.125 | 0.5 (≈ 0.595 µM) | 0.25 (≈ 0.298 µM) | 1 (≈ 1.19 µM) | 0.5 (≈ 0.595 µM) | 0.25 (≈ 0.298 µM) | 1 (≈ 1.19 µM) | 0.25 (≈ 0.298 µM) | > 64
CC[C@H]1OC(=O)[C@H](C)C(=O)[C@H](C)[C@@H](O[C@@H]2O[C@H](C)C[C@H](N(C)C)[C@H]2O)[C@](C)(OC)C[C@@H](C)C(=O)[C@H](C)[C@H]2C(NC(=O)CCc3cnc4ccc(OC)cc4c3)C(=O)O[C@@]21C (some centres undefined) | ≤ 0.125 | ≤ 0.125 | 2 (≈ 2.38 µM) | 0.5 (≈ 0.595 µM) | 1 (≈ 1.19 µM) | 0.25 (≈ 0.298 µM) | 0.5 (≈ 0.595 µM) | 1 (≈ 1.19 µM) | 0.5 (≈ 0.595 µM) | > 64
CC[C@H]1OC(=O)[C@H](C)C(=O)[C@H](C)[C@@H](O[C@@H]2O[C@H](C)C[C@H](N(C)C)[C@H]2O)[C@](C)(OC)C[C@@H](C)C(=O)[C@H](C)[C@H]2C(NC(=O)/C=C/CCc3cnc4ccccc4c3)C(=O)O[C@@]21C (some centres undefined) | ≤ 0.125 | ≤ 0.125 | 2 (≈ 2.39 µM) | 1 (≈ 1.2 µM) | 2 (≈ 2.39 µM) | 8 (≈ 9.57 µM) | 4 (≈ 4.78 µM) | 8 (≈ 9.57 µM) | 8 (≈ 9.57 µM) | > 64
CC[C@H]1OC(=O)[C@H](C)C(=O)[C@H](C)[C@@H](O[C@@H]2O[C@H](C)C[C@H](N(C)C)[C@H]2O)[C@](C)(OC)C[C@@H](C)C(=O)[C@H](C)[C@H]2C(NC(=O)/C=C/CCc3cnc4c(OC)cccc4c3)C(=O)O[C@@]21C (some centres undefined) | ≤ 0.125 | ≤ 0.125 | 1 (≈ 1.15 µM) | 2 (≈ 2.31 µM) | 1 (≈ 1.15 µM) | 0.5 (≈ 0.577 µM) | 2 (≈ 2.31 µM) | 1 (≈ 1.15 µM) | 2 (≈ 2.31 µM) | > 64
CC[C@H]1OC(=O)[C@H](C)C(=O)[C@H](C)[C@@H](O[C@@H]2O[C@H](C)C[C@H](N(C)C)[C@H]2O)[C@](C)(OC)C[C@@H](C)C(=O)[C@H](C)[C@H]2C(NC(=O)/C=C/CCc3cnc4ccc(OC)cc4c3)C(=O)O[C@@]21C (some centres undefined) | ≤ 0.125 | ≤ 0.125 | 2 (≈ 2.31 µM) | 4 (≈ 4.62 µM) | 2 (≈ 2.31 µM) | 0.25 (≈ 0.289 µM) | 4 (≈ 4.62 µM) | 1 (≈ 1.15 µM) | 8 (≈ 9.24 µM) | > 64
CC[C@H]1OC(=O)[C@H](C)C(=O)[C@H](C)[C@@H](O[C@@H]2O[C@H](C)C[C@H](N(C)C)[C@H]2O)[C@](C)(OC)C[C@@H](C)C(=O)[C@H](C)[C@H]2C(NC(=O)CCCCc3cnc4ccccc4c3)C(=O)O[C@@]21C (some centres undefined) | ≤ 0.125 | ≤ 0.125 | 1 (≈ 1.19 µM) | 4 (≈ 4.77 µM) | 2 (≈ 2.39 µM) | 8 (≈ 9.55 µM) | 16 (≈ 19.1 µM) | 16 (≈ 19.1 µM) | 8 (≈ 9.55 µM) | > 64
CC[C@H]1OC(=O)[C@H](C)C(=O)[C@H](C)[C@@H](O[C@@H]2O[C@H](C)C[C@H](N(C)C)[C@H]2O)[C@](C)(OC)C[C@@H](C)C(=O)[C@H](C)[C@H]2C(NC(=O)CCCCc3cnc4c(OC)cccc4c3)C(=O)O[C@@]21C (some centres undefined) | ≤ 0.125 | ≤ 0.125 | 1 (≈ 1.15 µM) | 4 (≈ 4.61 µM) | 1 (≈ 1.15 µM) | 4 (≈ 4.61 µM) | 4 (≈ 4.61 µM) | 16 (≈ 18.4 µM) | 2 (≈ 2.3 µM) | > 64
CC[C@H]1OC(=O)[C@H](C)C(=O)[C@H](C)[C@@H](O[C@@H]2O[C@H](C)C[C@H](N(C)C)[C@H]2O)[C@](C)(OC)C[C@@H](C)C(=O)[C@H](C)[C@H]2C(NC(=O)CCCCc3cnc4ccc(OC)cc4c3)C(=O)O[C@@]21C (some centres undefined) | ≤ 0.125 | ≤ 0.125 | 1 (≈ 1.15 µM) | 4 (≈ 4.61 µM) | 2 (≈ 2.3 µM) | 2 (≈ 2.3 µM) | 4 (≈ 4.61 µM) | 8 (≈ 9.22 µM) | 4 (≈ 4.61 µM) | > 64
CC[C@H]1OC(=O)[C@H](C)C(=O)[C@H](C)[C@@H](O[C@@H]2O[C@H](C)C[C@H](N(C)C)[C@H]2O)[C@](C)(OC)C[C@@H](C)C(=O)[C@H](C)[C@H]2C(NC(=O)CSc3cnc4ccccc4n3)C(=O)O[C@@]21C (some centres undefined) | ≤ 0.06 | ≤ 0.06 | ≤ 0.125 | 0.25 (≈ 0.302 µM) | 0.25 (≈ 0.302 µM) | 0.25 (≈ 0.302 µM) | 0.25 (≈ 0.302 µM) | 0.5 (≈ 0.603 µM) | ≤ 0.125 | > 64
CC[C@H]1OC(=O)[C@H](C)C(=O)[C@H](C)[C@@H](O[C@@H]2O[C@H](C)C[C@H](N(C)C)[C@H]2O)[C@](C)(OC)C[C@@H](C)C(=O)[C@H](C)[C@H]2C(NC(=O)CNC(=O)CSc3cnc4ccccc4n3)C(=O)O[C@@]21C (some centres undefined) | 0.25 (≈ 0.282 µM) | 0.25 (≈ 0.282 µM) | ≤ 0.125 | 0.5 (≈ 0.564 µM) | 0.25 (≈ 0.282 µM) | 1 (≈ 1.13 µM) | 0.5 (≈ 0.564 µM) | 2 (≈ 2.26 µM) | 0.5 (≈ 0.564 µM) | > 64
CC[C@H]1OC(=O)[C@H](C)C(=O)[C@H](C)[C@@H](O[C@@H]2O[C@H](C)C[C@H](N(C)C)[C@H]2O)[C@](C)(OCC=Cc2cnc3ccccc3c2)C[C@@H](C)C(=O)[C@H](C)[C@H]2NC(=O)O[C@@]21C [CETHROMYCIN] | ≤ 0.06 | ≤ 0.06 | ≤ 0.125 |  | 0.25 (≈ 0.326 µM) | 1 (≈ 1.31 µM) | ≤ 0.125 | 2 (≈ 2.61 µM) | ≤ 0.125 | > 64
